Consider 11 molecules from paper PMC7948434 (ACS Omega, 2021).

First the molecules themselves.
B1: fejerlectin (peptide)
peptide: RLCYMVLPCP
modifications: disulfide 3-9 (inferred)
B2: N36 peptide derived from HIV-1 JR-FL gp41 (peptide)
chain: SGIVQQQNNLLRAIEAQQRMLQLTVWGIKQLQARVL

Series [1] relates to gp41 6-HB (N36 and C34 peptides). The series is described as follows: ELISA for inhibiting gp41 6-HB formation. The class given is biochemical, HIV-1. The note with it: read-out: IC50, gp41 6-HB formation; 2 μM N36, 2 μM C34, 37 °C, ELISA 450 nm; mean ± SD, n = 3. The gist of the method:
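2 μM N36 was preincubated with the test compound (5–50 μM) at 37 °C for 30 min, then with 2 μM C34 at 37 °C for another 30 min. The mixture went onto plates coated with 2 μg/mL rabbit anti-6-HB IgG. Detection used 1 μg/mL NC-1 mAb, biotin-anti-mouse IgG, streptavidin-HRP and TMB, stopped with 1 M H2SO4, read at A450. Mean ± SD, n = 3.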

The test system of series [2] is HIV-1SF162, HIV-1NL4-3, and HIV-1_81A and NL4-3. Put plainly: time-of-addition assay, results in words for the viruses together. The class given is cell-based. The following applies: AZT 45 nM, maraviroc 24 nM, AMD3100 50 nM. Put shortly:
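TZM-bl cells (5 × 10^5/mL) were infected with HIV-1NL4-3, HIV-1SF162 or HIV-1 81A/NL4-3 at 100 TCID50 at 37 °C. Test compound (added as 25 μM) or control was introduced at 0, 0.5, 1, 2, 4, 6, 8 or 24 h post-infection. Medium was replaced at 24 h, and supernatant p24 antigen was measured at 48 h. Mean ± SD, n = 3.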

The test system of series [3] is HIV-1SF162. The note with it: 1SF162, 48 h.
Series [4] can be described thus: serum stability, HA activity after incubation in human serum. Format: in vitro ADME. The note with it: 3 h; method: human serum at 37 °C, read-out HA titer. Put shortly: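 Test compound was held in human serum at 37 °C for 0–4 h before HA titration. Mouse erythrocytes were washed in Alsever's solution and used as a 2% (v/v) suspension in PBS pH 7.5. Twofold serial dilutions were made in V-bottom plates, with PBS as negative control. Titer is the reciprocal of the lowest concentration giving HA. Repeated at least three times.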

Series [5] deals with HIV-1NL4-3. The following applies: 1NL4-3, 48 h.
The subject of series [6] is HIV-1HXB2 pseudotyped virus. The following applies: 72 h.
For series [7], the system named is HIV-1JR-FL pseudotyped virus. The note with it: 72 h.
For series [8], the system named is TZM-bl cells. Put plainly: cytotoxicity in vitro. The following applies: MTT, 48 h, 1 to 1000 μM, mean ± SD, n = 3. Format: cell-based. Put shortly:
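TZM-bl cells, 2 × 10^4/well in DMEM with 10% FBS and 1% penicillin/streptomycin, were cultured 24 h, then exposed to the test compound (1–1000 μM) for 48 h. MTT (0.5 mg/mL) was applied for 4 h, and formazan was dissolved in DMSO and read at 570 nm. CC50 was computed from the dose series. Mean ± SD, n = 3.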

Series [9] relates to HIV-1_81A and NL4-3. The following applies: 1 81A and NL4-3, 48 h.
The test system of series [10] is gp41. The note with it: cited from earlier work.
Series [11] concerns HIV-1. The note with it: cited from earlier work.
Series [12] deals with B2. The series is described as follows: ELISA. Background: ELISA stands for enzyme-linked immunosorbent assay.
Series [13] addresses B1. Put plainly: SPR. On the technique in general: SPR reads the build-up and loss of mass on a sensor chip optically.

In general, IC50 refers to the point on the concentration scale where inhibition reaches its midpoint. The term EC50 denotes the concentration at which the effect is half-maximal. Low readings indicate an effect from little substance, high ones a need for much substance. In general, CC50 refers to the concentration at which the toxic effect on the cells reaches its halfway point. Higher therefore signals better tolerance by the cells. The Kd is the concentration at which binding is half-saturated. A low value points to tighter binding.

Positions of bridges follow the written chain, without caps; N, C: chain ends. Residues, ends and D or L forms follow the SMILES beside them. No end group written: not given here.

Regarding `COc1ccc(S(=O)(=O)O)cc1N=Nc1c(S(=O)(=O)O)cc2cc(Nc3nc(Nc4ccccc4)nc(Nc4cc(C)c(N=Nc5cc(S(=O)(=O)O)cc6cc(S(=O)(=O)O)cc(O)c56)cc4OC)n3)ccc2c1O` [ADS-J1], the IC50 in series [1] stood at 1530 ± 480 nM.
For the molecule `c1cc(CN2CCCNCCNCCCNCC2)ccc1CN1CCCNCCNCCCNCC1` [AMD3100], the “anti-HIV activity when added 8 h after infection” value in series [2] is recorded as “significantly decreased 8 h after infection”.
Still for that read-out and setting: with `Cc1cn([C@H]2C[C@H](N=[N+]=[N-])[C@@H](CO)O2)c(=O)[nH]c1=O` [AZT, zidovudine] the entry was “still had high antiviral activity when added 8 h after infection”.
Regarding `CSCC[C@@H]1NC(=O)[C@H](Cc2ccc(O)cc2)NC(=O)[C@@H](NC(=O)[C@H](CC(C)C)NC(=O)[C@@H](N)CCCNC(=N)N)CSSC[C@@H](C(=O)N2CCC[C@H]2C(=O)O)NC(=O)[C@@H]2CCCN2C(=O)[C@H](CC(C)C)NC(=O)[C@H](C(C)C)NC1=O` [fejerlectin, RLCYMVLPCP] (H-RLCYMVLPCP-OH; disulfide 3-9), the concentration for half-maximal inhibition (IC50) in [3] came out at 2170 ± 1030 nM; in series [5], 1430 ± 340 nM; in series [9] it was 2800 ± 370 nM. In [4], the “stability of HA activity in human plasma” value is “stable for 3 h in human plasma”. Besides, the 50% effective concentration (EC50) turned out to be 9630 ± 2300 nM in series [6] and 4200 ± 960 nM in series [7]. In addition, in series [8], the 50% cytotoxic concentration (CC50) came out at 182490 ± 9350 nM.
`O=C(CCc1ccc(O)cc1)c1c(O)cc(O[C@@H]2O[C@H](CO)[C@@H](O)[C@H](O)[C@H]2O)cc1O` [trilobatin]: the “HIV-1 entry/fusion inhibition via gp41 NHR” value in [10] is “inhibited HIV-1 entry/fusion by binding the gp41 NHR region and blocking the formation of fusion-active 6-HB”.
caerin 1.1: the “suppression of HIV proliferation” value in series [11] is recorded as “suppress HIV proliferation by direct inactivation”.
Regarding maraviroc, the “anti-HIV activity when added 8 h after infection” value in [2] is on record as “significantly decreased 8 h after infection”.
For retrocyclin-1, in [11], the “protection of cells from HIV-1 infection” value is “protect cells from HIV-1 infection by binding with high affinity to gp120, CD4, and galactosylceramide”.
Regarding sifuvirtide, the “anti-HIV-1 activity by inhibiting 6-HB formation” value in series [10] is “potent anti-HIV-1 activity by inhibiting 6-HB formation”.
In [12], B1 displayed an IC50 of 2610 nM.
B2 came in with a Kd in [13] of 466000 nM.
